# Measurements pooled from the literature.
# Protocols differ between the studies behind these lines.
SMILES,tested on,test,test system,conditions,endpoint,result
COc1ccc(NC(=O)c2c(Nc3ccccc3)sc(C#N)c2NC(=O)CNc2ccccc2)cc1,HepG2,"cell growth or viability, SRB",,"1 µM, 48 h",viability,88.6%
Oc1ccc(-c2nc(N3CCC(c4ccccn4)C3)c3ccccc3n2)cc1 (centres unmarked),Trypanosoma cruzi,"parasite growth, imaging",U2OS,"intracellular, amastigote",IC50,1.13 µM
COc1ccc(NC(=O)c2c(Nc3ccccc3)sc(C(=O)NN=Cc3ccc(C)cc3)c2NC(C)=O)cc1,HepG2,"cell growth or viability, SRB",,"10 µM, 48 h",viability,68.2%
CCOC(=O)c1ccc(-n2c(C)cc(C)c(C#N)c2=O)cc1,HepG2,"cell growth or viability, MTT",,"1.56 µM, 24 h",viability,100%
COc1ccc(NCC(=O)Nc2c(C#N)sc(Nc3ccccc3)c2C(=O)Nc2ccc(OC)cc2)cc1,HepG2,"cell growth or viability, SRB",,"10 nM, 48 h",viability,91.1%
CCN1CCc2c(sc(NC(=O)c3cc(C(F)(F)F)cc(C(F)(F)F)c3)c2C(=O)NCc2ccc(C)cc2)C1,Mycobacterium tuberculosis,"microbial growth, resazurin",H37RV,,MIC,350 µM
CCOC(=O)c1ccc(-n2c(C)cc(/C=C/c3ccc(OC)cc3)c(C#N)c2=O)cc1,HepG2,"cell growth or viability, MTT",,"6.25 µM, 24 h",viability,96%
COc1ccc(NC(=O)c2c(Nc3ccccc3)sc(C#N)c2NC(=O)CNc2ccc(Cl)cc2)cc1,HepG2,"cell growth or viability, SRB",,"1 nM, 48 h",viability,99.1%
Nc1sc(-c2ccccc2)cc1C(=O)NCc1ccccc1,Mycobacterium tuberculosis,"microbial growth, resazurin",H37RV,,MIC,325 µM
N#Cc1ccccc1-c1nc(N2CCC(c3ccccn3)C2)c2ccccc2n1 (centres unmarked),Trypanosoma cruzi,"parasite growth, imaging",U2OS,"intracellular, amastigote",IC50,5.86 µM
CCOC(=O)c1c(NC(=O)c2c(F)c(F)c(F)c(F)c2F)sc2c1CCCC2,Mycobacterium tuberculosis,"microbial growth, resazurin",H37RV,,MIC,< 50 µM
Fc1cccc(Nc2nc(-c3ccccn3)nc3ccccc23)c1,Trypanosoma cruzi,"parasite growth, imaging",U2OS,"intracellular, amastigote",IC50,1.5 µM
CCCCNC(=O)c1c(N)sc2c1CCN(CC)C2,Mycobacterium tuberculosis,"microbial growth, resazurin",H37RV,7 days,MIC,> 300 µM
Fc1cccc(F)c1-c1nc(N2CCC(c3ccccn3)C2)c2ccccc2n1 (centres unmarked),Trypanosoma cruzi,"parasite growth, imaging",U2OS,"intracellular, amastigote",IC50,9.7 µM
